From ChEMBL document CHEMBL1127344, “Tridentate ligands containing the SNS donor atom set as a novel backbone for the development of technetium brain-imaging agents” (J Med Chem, 1994)

Columns and labels:
[1] = species: Mus musculus; test: Tested for biodistribution of compound at 1 min in mice intestine; type: ADME, organism-based; conditions: in vivo
Method in brief: (§1)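 Male Swiss albino mice, at least five per group, received 0.1 mL (2-3 μCi) of HPLC-purified 99mTc complex reconstituted in 50% methanol by tail vein. They were killed by cardiectomy under light ether anesthesia at set times (1-60 min pi). Organs were weighed and γ-counted against a 1% injected-dose standard to give % dose/organ. Blood and muscle were taken as 7% and 43% of body weight.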

[2] = species: Mus musculus; test: Tested for biodistribution of compound at 30 min in mice stomach; type: ADME, organism-based; conditions: in vivo, 0.5 h; method in brief: as §1
[3] = species: Mus musculus; test: Tested for biodistribution of compound at 60 min in mice brain; type: ADME, organism-based; conditions: in vivo, 1 h
Method in brief: (§2)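 Male Swiss albino mice, at least five per group, received HPLC-purified 99mTc complex by tail vein. The complex was reconstituted in 50% methanol (0.1 mL, 2-3 μCi). Mice were killed by cardiectomy under light ether at 1-60 min pi. Organs were weighed and γ-counted against a 1% injected-dose standard to give % dose/organ. Blood and muscle were taken as 7% and 43% of body weight.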

[4] = species: Mus musculus; test: Tested for biodistribution of compound at 1 min in mice stomach; type: ADME, organism-based; conditions: in vivo; method in brief: as §1
[5] = species: Mus musculus; test: Tested for biodistribution of compound at 5 min in mice kidney; type: ADME, organism-based; conditions: in vivo; method in brief: as §2
[6] = species: Mus musculus; test: Tested for biodistribution of compound at 30 min in mice brain; type: ADME, organism-based; conditions: in vivo, 0.5 h; method in brief: as §1
[7] = species: Mus musculus; test: Tested for biodistribution of compound at 10 min in mice heart; type: ADME, organism-based; conditions: in vivo; method in brief: as §1
[8] = species: Mus musculus; test: Tested for biodistribution of compound at 60 min in mice lungs; type: ADME, organism-based, Lung; conditions: in vivo, 1 h; method in brief: as §2
[9] = species: Mus musculus; test: Tested for biodistribution of compound at 10 min in mice muscle; type: ADME, organism-based, Muscle tissue; conditions: in vivo; method in brief: as §1
[10] = species: Mus musculus; test: Tested for biodistribution of compound at 30 min in mice muscle; type: ADME, organism-based, Muscle tissue; conditions: in vivo, 0.5 h; method in brief: as §1
[11] = species: Mus musculus; test: Tested for biodistribution of compound at 5 min in mice heart; type: ADME, organism-based; conditions: in vivo; method in brief: as §2
[12] = species: Mus musculus; test: Tested for biodistribution of compound at 10 min in mice urine; type: ADME, organism-based; conditions: in vivo; method in brief: as §1
[13] = species: Mus musculus; test: Tested for biodistribution of compound at 1 min in mice liver; type: ADME, organism-based; conditions: in vivo; method in brief: as §1
[14] = species: Mus musculus; test: Tested for biodistribution of compound at 5 min in mice intestine; type: ADME, organism-based; conditions: in vivo; method in brief: as §2
[15] = species: Mus musculus; test: Tested for biodistribution of compound at 60 min in mice heart; type: ADME, organism-based; conditions: in vivo, 1 h; method in brief: as §2
[16] = species: Mus musculus; test: Tested for biodistribution of compound at 60 min in mice iver; type: ADME, organism-based, Liver; conditions: in vivo, 1 h; method in brief: as §2
[17] = species: Mus musculus; test: Tested for biodistribution of compound at 5 min in mice muscle; type: ADME, organism-based, Muscle tissue; conditions: in vivo; method in brief: as §2
[18] = species: Mus musculus; test: Tested for biodistribution of compound at 5 min in mice lungs; type: ADME, organism-based, Lung; conditions: in vivo; method in brief: as §2
[19] = species: Mus musculus; test: Tested for biodistribution of compound at 5 min in mice blood; type: ADME, organism-based; conditions: in vivo; method in brief: as §2
[20] = species: Mus musculus; test: Tested for biodistribution of compound at 5 min in mice iver; type: ADME, organism-based, Liver; conditions: in vivo; method in brief: as §2
[21] = species: Mus musculus; test: Tested for biodistribution of compound at 1 min in mice muscle; type: ADME, organism-based, Muscle tissue; conditions: in vivo; method in brief: as §1
[22] = species: Mus musculus; test: Tested for biodistribution of compound at 1 min in mice brain; type: ADME, organism-based; conditions: in vivo; method in brief: as §1
[23] = species: Mus musculus; test: Tested for biodistribution of compound at 60 min in mice stomach; type: ADME, organism-based; conditions: in vivo, 1 h; method in brief: as §2
[24] = species: Mus musculus; test: Tested for biodistribution of compound at 30 min in mice blood; type: ADME, organism-based; conditions: in vivo, 0.5 h; method in brief: as §1
[25] = species: Mus musculus; test: Tested for biodistribution of compound at 10 min in mice iver; type: ADME, organism-based, Liver; conditions: in vivo; method in brief: as §1
[26] = species: Mus musculus; test: Tested for biodistribution of compound at 5 min in mice brain; type: ADME, organism-based; conditions: in vivo; method in brief: as §2
[27] = species: Mus musculus; test: Tested for biodistribution of compound at 30 min in mice lungs; type: ADME, organism-based, Lung; conditions: in vivo, 0.5 h; method in brief: as §1
[28] = species: Mus musculus; test: Tested for biodistribution of compound at 60 min in mice muscle; type: ADME, organism-based, Muscle tissue; conditions: in vivo, 1 h; method in brief: as §2
[29] = species: Mus musculus; test: Tested for biodistribution of compound at 60 min in mice urine; type: ADME, organism-based; conditions: in vivo, 1 h; method in brief: as §2
[30] = species: Mus musculus; test: Tested for biodistribution of compound at 30 min in mice spleen; type: ADME, organism-based; conditions: in vivo, 0.5 h; method in brief: as §1
[31] = species: Mus musculus; test: Tested for biodistribution of compound at 5 min in mice stomach; type: ADME, organism-based; conditions: in vivo; method in brief: as §2
[32] = species: Mus musculus; test: Tested for biodistribution of compound at 1 min in mice lungs; type: ADME, organism-based, Lung; conditions: in vivo; method in brief: as §1
[33] = species: Mus musculus; test: Tested for biodistribution of compound at 10 min in mice blood; type: ADME, organism-based; conditions: in vivo; method in brief: as §1
[34] = species: Mus musculus; test: Tested for biodistribution of compound at 5 min in mice spleen; type: ADME, organism-based; conditions: in vivo; method in brief: as §2
[35] = species: Mus musculus; test: Tested for biodistribution of compound at 10 min in mice lungs; type: ADME, organism-based, Lung; conditions: in vivo; method in brief: as §1
[36] = species: Mus musculus; test: Tested for biodistribution of compound at 30 min in mice heart; type: ADME, organism-based; conditions: in vivo, 0.5 h; method in brief: as §1
[37] = species: Mus musculus; test: Tested for biodistribution of compound at 1 min in mice kidney; type: ADME, organism-based; conditions: in vivo; method in brief: as §1
[38] = species: Mus musculus; test: Tested for biodistribution of compound at 60 min in mice blood; type: ADME, organism-based; conditions: in vivo, 1 h; method in brief: as §2
[39] = species: Mus musculus; test: Tested for biodistribution of compound at 30 min in mice intestine; type: ADME, organism-based; conditions: in vivo, 0.5 h; method in brief: as §1
[40] = species: Mus musculus; test: Tested for biodistribution of compound at 60 min in mice kidney; type: ADME, organism-based; conditions: in vivo, 1 h; method in brief: as §2
[41] = species: Mus musculus; test: Tested for biodistribution of compound at 30 min in mice urine; type: ADME, organism-based; conditions: in vivo, 0.5 h; method in brief: as §1
[42] = species: Mus musculus; test: Tested for biodistribution of compound at 30 min in mice kidney; type: ADME, organism-based; conditions: in vivo, 0.5 h; method in brief: as §1
[43] = species: Mus musculus; test: Tested for biodistribution of compound at 1 min in mice spleen; type: ADME, organism-based; conditions: in vivo; method in brief: as §1
[44] = species: Mus musculus; test: Tested for biodistribution of compound at 30 min in mice iver; type: ADME, organism-based, Liver; conditions: in vivo, 0.5 h; method in brief: as §1
[45] = species: Mus musculus; test: Tested for biodistribution of compound at 1 min in mice heart; type: ADME, organism-based; conditions: in vivo; method in brief: as §1
[46] = species: Mus musculus; test: Tested for biodistribution of compound at 10 min in mice spleen; type: ADME, organism-based; conditions: in vivo; method in brief: as §1
[47] = species: Mus musculus; test: Tested for biodistribution of compound at 10 min in mice intestine; type: ADME, organism-based; conditions: in vivo; method in brief: as §1
[48] = species: Mus musculus; test: Tested for biodistribution of compound at 10 min in mice kidney; type: ADME, organism-based; conditions: in vivo; method in brief: as §1
[49] = species: Mus musculus; test: Tested for biodistribution of compound at 10 min in mice brain; type: ADME, organism-based; conditions: in vivo; method in brief: as §1
[50] = species: Mus musculus; test: Tested for biodistribution of compound at 1 min in mice blood; type: ADME, organism-based; conditions: in vivo; method in brief: as §1
[51] = species: Mus musculus; test: Tested for biodistribution of compound at 60 min in mice spleen; type: ADME, organism-based; conditions: in vivo, 1 h; method in brief: as §2
[52] = species: Mus musculus; test: Tested for biodistribution of compound at 10 min in mice stomach; type: ADME, organism-based; conditions: in vivo; method in brief: as §1
[53] = species: Mus musculus; test: Tested for biodistribution of compound at 60 min in mice intestine; type: ADME, organism-based; conditions: in vivo, 1 h; method in brief: as §2

“[4-methoxythio)phenolato][N,N-bis(2-mercaptoethyl)-2-(ethylthio)ethylamine] oxotechnetium” showed a Dose/organ [1] of 4.14%, a Dose/organ [2] of 0.37% and a Dose/organ [3] of 0.15%. The Dose/organ [4] was 0.35%, the Dose/organ [5] was 2.45% and the Dose/organ [6] was 0.39%. It also gave a Dose/organ [7] of 0.31%, a Dose/organ [8] of 0.26% and a Dose/organ [9] of 20.29%. The Dose/organ [10] was 10.41%, the Dose/organ [11] was 0.59% and the Dose/organ [12] was 0.27%. For the same substance, the Dose/organ [13] was 3.58%, the Dose/organ [14] was 9.31% and the Dose/organ [15] was 0.05%. For the same substance, the Dose/organ [16] was 18.03%, the Dose/organ [17] was 25.57% and the Dose/organ [18] was 1.52%. The Dose/organ [19] was 1.66%, the Dose/organ [20] was 16.97% and the Dose/organ [21] was 34.39%. For the same substance, the Dose/organ [22] was 3.68%, the Dose/organ [23] was 1.1% and the Dose/organ [24] was 0.8%. For the same substance, the Dose/organ [25] was 24.79%, the Dose/organ [26] was 2.43% and the Dose/organ [27] was 0.52%. The Dose/organ [28] was 5.27%, the Dose/organ [29] was 1.79% and the Dose/organ [30] was 0.06%. The Dose/organ [31] was 0.73%, the Dose/organ [32] was 5.25% and the Dose/organ [33] was 1.24%. The Dose/organ [34] was 0.21%, the Dose/organ [35] was 1.05% and the Dose/organ [36] was 0.11%. The Dose/organ [37] was 2.3%, the Dose/organ [38] was 0.79% and the Dose/organ [39] was 43.12%. For the same substance, the Dose/organ [40] was 0.54%, the Dose/organ [41] was 0.77% and the Dose/organ [42] was 1.04%. It also gave a Dose/organ [43] of 0.06%, a Dose/organ [44] of 24.36% and a Dose/organ [45] of 4.02%. For the same substance, the Dose/organ [46] was 0.16%, the Dose/organ [47] was 15.44% and the Dose/organ [48] was 1.76%. It also gave a Dose/organ [49] of 1.57%, a Dose/organ [50] of 5.77% and a Dose/organ [51] of 0.03%. The Dose/organ [52] was 1.02% and the Dose/organ [53] was 44.3%.
